ChEMBL document CHEMBL1128411, “Conformationally defined 6-s-trans-retinoic acid analogs. 2. Selective agonists for nuclear receptor binding and transcriptional activity” (J Med Chem, 1995)

Experiments:
[1] = biological target: T1, Retinoic acid receptor beta (Mus musculus, UniProt P22605); test: Inhibition of murine Retinoic acid receptor RAR beta
T1 sequence (P22605 whole entry): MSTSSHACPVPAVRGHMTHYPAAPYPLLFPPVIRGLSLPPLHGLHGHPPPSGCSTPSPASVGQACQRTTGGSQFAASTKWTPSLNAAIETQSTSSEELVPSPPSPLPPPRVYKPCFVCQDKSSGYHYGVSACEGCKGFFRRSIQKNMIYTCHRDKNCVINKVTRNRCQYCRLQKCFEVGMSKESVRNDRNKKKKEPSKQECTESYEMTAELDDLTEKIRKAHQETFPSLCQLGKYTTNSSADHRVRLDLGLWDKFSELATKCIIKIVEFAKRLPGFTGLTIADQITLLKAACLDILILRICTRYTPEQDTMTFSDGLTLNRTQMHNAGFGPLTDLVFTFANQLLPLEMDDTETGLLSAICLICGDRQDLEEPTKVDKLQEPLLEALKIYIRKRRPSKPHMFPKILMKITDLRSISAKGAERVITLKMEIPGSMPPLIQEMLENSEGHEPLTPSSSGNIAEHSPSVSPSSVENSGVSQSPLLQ
Outline: (§1)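 Nucleosol fractions from COS-1 cells transfected with mouse RARα, β or γ cDNA in pSG5 were incubated with 5 nM [3H]-(all-E)-RA at 4 °C for 4 h. Competitor in ethanol was added at nine concentrations (0–10 μM) in duplicate. Bound label was separated on PD-10 desalting columns and counted by scintillation. IC50 came from a fit of percent specific binding.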

[2] = biological target: T2, Retinoic acid receptor RXR-alpha (Mus musculus, UniProt P28700); test: Inhibition of binding to murine Retinoid X receptor RXR alpha
T2 sequence (P28700 whole entry): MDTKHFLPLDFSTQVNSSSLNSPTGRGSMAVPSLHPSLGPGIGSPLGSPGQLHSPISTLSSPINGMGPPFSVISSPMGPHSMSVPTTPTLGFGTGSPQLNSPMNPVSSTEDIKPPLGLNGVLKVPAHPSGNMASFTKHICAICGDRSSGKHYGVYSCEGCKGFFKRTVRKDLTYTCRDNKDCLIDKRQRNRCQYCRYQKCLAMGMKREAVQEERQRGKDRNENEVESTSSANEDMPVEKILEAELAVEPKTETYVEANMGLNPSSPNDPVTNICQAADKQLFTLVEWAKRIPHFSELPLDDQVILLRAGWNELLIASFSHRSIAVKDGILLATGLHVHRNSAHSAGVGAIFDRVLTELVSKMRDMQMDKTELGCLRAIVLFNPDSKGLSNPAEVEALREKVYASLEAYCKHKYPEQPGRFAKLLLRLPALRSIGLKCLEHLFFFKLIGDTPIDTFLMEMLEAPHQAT

[3] = biological target: T3, Retinoic acid receptor gamma (Mus musculus, UniProt P18911); test: Inhibition of binding to murine Retinoic acid receptor RAR gamma; outline: as §1
T3 sequence (P18911 whole entry): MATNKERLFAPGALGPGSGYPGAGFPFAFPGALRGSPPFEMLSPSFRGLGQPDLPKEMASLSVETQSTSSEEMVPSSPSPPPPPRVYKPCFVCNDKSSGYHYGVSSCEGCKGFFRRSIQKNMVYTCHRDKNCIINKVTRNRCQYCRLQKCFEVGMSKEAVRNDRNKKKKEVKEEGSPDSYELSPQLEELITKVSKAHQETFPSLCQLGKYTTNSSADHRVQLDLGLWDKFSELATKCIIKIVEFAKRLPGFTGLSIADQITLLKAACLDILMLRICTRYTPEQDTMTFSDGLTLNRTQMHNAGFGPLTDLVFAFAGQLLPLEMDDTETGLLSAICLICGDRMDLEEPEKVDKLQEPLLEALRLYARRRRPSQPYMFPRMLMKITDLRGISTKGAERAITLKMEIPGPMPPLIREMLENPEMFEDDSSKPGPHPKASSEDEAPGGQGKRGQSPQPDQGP

[4] = biological target: T4, Cellular retinoic acid-binding protein 2 (Mus musculus, UniProt P22935); test: Binding affinity for mouse Cytoplasmic retinoic acid binding protein type 2
T4 sequence (P22935 whole entry): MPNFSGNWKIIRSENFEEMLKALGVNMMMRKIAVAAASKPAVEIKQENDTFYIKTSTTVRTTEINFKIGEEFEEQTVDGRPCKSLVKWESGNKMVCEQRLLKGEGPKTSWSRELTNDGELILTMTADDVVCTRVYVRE
Outline: (§2)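 Equilibrium fluorometric titration at 25 °C of recombinant E. coli-expressed apo-proteins (mCRABP-I, mCRABP-II, or hRXRα DEF ligand-binding domain). Ligands came from ethanol stocks, with concentrations set by UV/vis in hexane. Tryptophan fluorescence quenching was read and corrected for inner filter effects. A survey was run at 10^-6 M protein to check stoichiometry.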

[5] = biological target: Cellular retinoic acid-binding protein 1 (Mus musculus, UniProt P62965); test: Binding affinity for mouse Cytoplasmic retinoic acid binding protein type 1; outline: as §2
Cellular retinoic acid-binding protein 1, sequence (P62965 whole entry): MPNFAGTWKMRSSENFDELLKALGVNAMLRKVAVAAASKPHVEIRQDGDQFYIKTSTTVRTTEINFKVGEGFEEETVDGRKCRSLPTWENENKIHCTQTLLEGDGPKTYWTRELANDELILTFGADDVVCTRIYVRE

[6] = biological target: T5, Retinoic acid receptor RXR-alpha (Homo sapiens, UniProt P19793); test: Binding affinity for human Retinoid X receptor RXR alpha; outline: as §2
T5 sequence (P19793 whole entry): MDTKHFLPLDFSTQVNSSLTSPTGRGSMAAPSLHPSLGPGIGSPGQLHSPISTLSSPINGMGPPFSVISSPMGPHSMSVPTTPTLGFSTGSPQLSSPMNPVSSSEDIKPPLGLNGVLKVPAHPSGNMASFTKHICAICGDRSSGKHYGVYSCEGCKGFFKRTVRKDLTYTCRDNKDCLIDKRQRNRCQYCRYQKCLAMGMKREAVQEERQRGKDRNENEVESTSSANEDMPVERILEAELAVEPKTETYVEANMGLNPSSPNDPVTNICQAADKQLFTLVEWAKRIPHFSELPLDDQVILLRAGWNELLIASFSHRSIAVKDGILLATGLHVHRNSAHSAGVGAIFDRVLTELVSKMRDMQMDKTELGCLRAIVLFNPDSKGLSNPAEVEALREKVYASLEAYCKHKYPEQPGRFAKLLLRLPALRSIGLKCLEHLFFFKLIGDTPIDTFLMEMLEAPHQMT

- IC50 [1]: 6 nM
- IC50 [2]: > 1000 nM
- IC50 [3]: 10 nM
- Kd [4]: 1.4 nM
- Kd [5]: 0.3 nM
- Kd [6]: > 200 nM
SMILES: CCC1=C(C(C)C)/C(=C/C(C)=C/C=C/C(C)=C/C(=O)O)CCC1
